# Measured values taken from publication PMC8965017 (International Journal of Nanomedicine, 2022).
# Experiments:
# MDA-MB-231 cells [1] = assay: Cell uptake of C6-labelled micelles; format: cell-based, human; conditions: MDA-MB-231, 1 h and 4 h
# Method in brief: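 Coumarin 6 was loaded into the polymer micelles by film dispersion. MDA-MB-231 cells were seeded overnight at 1×10^4 cells/well and given free C6 or C6-micelles; one group was pretreated with HA (10 mg/mL) for 0.5 h to block the receptor. After 1 h or 4 h at 37°C, cells were PBS-washed three times, paraformaldehyde-fixed for 10 min, DAPI-stained for 10 min at room temperature and viewed by fluorescence microscopy.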
# [2] = system: MDA-MB-231 tumor-bearing mice; assay: In vivo antitumor efficacy; set-up: species or system BALB/c nude mice; conditions: 5 mg/kg once every 3 days, 6 times, day 18
# Method in brief: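 Female BALB/c nude mice aged 4–5 weeks carried subcutaneous MDA-MB-231 tumours. At about 100 mm3 they were randomised into 5 groups (n = 6): PBS, single drugs, combination or nanoparticles. From day 0, intravenous doses of 5 mg/kg were given every 3 days, 6 times in total. Tumour length and width were measured by caliper before each dose to calculate volume, and tumours were excised after the last dose.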
# MDA-MB-231 cells [3] = assay: Calcein-AM/PI staining; format: cell-based, human; conditions: DAS concentration 10 µM, 24 h
# Method in brief: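 MDA-MB-231 cells (RPMI-1640, 10% FBS, 1% penicillin-streptomycin; 37°C, 5% CO2) were seeded at 1×10^4 cells/well and grown overnight. They were then exposed for 24 h to free drugs, their combination or the nanoparticle formulation at a DAS concentration of 10 µM. Cells were stained with calcein-AM/PI at 37°C for 30 min and imaged by fluorescence microscopy.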
# MDA-MB-231 cells [4] = assay: In vitro cytotoxicity, MTT assay; format: cell-based, human; conditions: 5-100 μM, 24 and 48 h
# Method in brief: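 MDA-MB-231 cells were seeded at 1×10^4 cells/well for 24 h. Medium was then replaced with single drugs, their combination or the nanoparticle formulation at 5, 10, 20, 50, 75 and 100 μM. After 24 or 48 h, MTT was added for 4 h and absorbance was read at 490 nm. Survival was calculated from blank, treated and control OD; mean ± SD, n = 3.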
# In vivo safety = assay: In vivo safety; set-up: species or system BALB/c nude mice; conditions: after treatment
# Method in brief: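 At the end of treatment, blood from the MDA-MB-231 xenograft-bearing nude mice was assayed for serum AST, ALT, AKP, BUN and creatinine. Major organs (heart, liver, spleen, lung, kidney) were taken for HE staining. Mean ± SD, n = 3.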
structure (smiles),measurement,setting,value
"CCN(CC)c1ccc2cc(-c3nc4ccccc4s3)c(=O)oc2c1 [C6, coumarin 6]",cellular uptake (green fluorescence of C6),MDA-MB-231 cells [1],weak green fluorescence
"Cc1nc(Nc2ncc(C(=O)Nc3c(C)cccc3Cl)s2)cc(N2CCN(CCO)CC2)n1 [DAS, Dasatinib]",tumor growth inhibition rate (TGI),[2],49.83%
"O=C(c1cc(Cc2n[nH]c(=O)c3ccccc23)ccc1F)N1CCN(C(=O)C2CC2)CC1 [OLA, Olaparib]","live/dead fluorescence (green living, red dead)",MDA-MB-231 cells [3],no obvious red appearance
same,toxicity to MDA-MB-231 cells (MTT),MDA-MB-231 cells [4],low toxicity
same,"serum indicators of liver and renal function (AST, ALT, BUN, CRE) vs normal mice",In vivo safety,significantly increased
